Assay [1] addresses T1, Peroxisome proliferator-activated receptor alpha (Homo sapiens) (UniProt Q07869).
T1 sequence (whole entry): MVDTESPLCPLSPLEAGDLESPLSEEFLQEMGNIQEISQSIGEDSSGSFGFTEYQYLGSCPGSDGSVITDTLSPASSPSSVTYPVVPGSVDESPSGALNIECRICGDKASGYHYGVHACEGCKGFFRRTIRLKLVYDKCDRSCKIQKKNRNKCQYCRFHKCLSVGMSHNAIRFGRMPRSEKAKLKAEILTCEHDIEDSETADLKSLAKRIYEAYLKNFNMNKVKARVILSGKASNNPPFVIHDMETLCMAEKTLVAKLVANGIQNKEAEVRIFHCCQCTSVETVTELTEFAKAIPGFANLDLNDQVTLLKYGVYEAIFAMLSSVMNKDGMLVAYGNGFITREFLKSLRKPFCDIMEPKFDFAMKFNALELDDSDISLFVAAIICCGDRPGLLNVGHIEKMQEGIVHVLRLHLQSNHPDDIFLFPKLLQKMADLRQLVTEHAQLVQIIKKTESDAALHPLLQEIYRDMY
Put plainly: Agonist activity at human PPARalpha expressed in HepG2 cells co-transfected with PPRE3-TK-luc assessed as beta-galactosidase activity after 20 to 22 hrs by luciferase based transactivation assay relative to WY-14643. The format is functional, cell-based. The method in brief: (§1)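 HepG2 (MEM, 10% FBS, NEAA, pyruvate, pen/strep) seeded 400,000 cells/well, transfected (Superfect) with pSG5 vector carrying full-length hPPAR cDNA plus PPRE3-TK-luc; 3 h at 37 °C, 5% CO2, then ligand-containing medium added, 20–22 h.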

The target of assay [2] is T2, Peroxisome proliferator-activated receptor delta (Homo sapiens) (UniProt Q03181).
T2 sequence (whole entry): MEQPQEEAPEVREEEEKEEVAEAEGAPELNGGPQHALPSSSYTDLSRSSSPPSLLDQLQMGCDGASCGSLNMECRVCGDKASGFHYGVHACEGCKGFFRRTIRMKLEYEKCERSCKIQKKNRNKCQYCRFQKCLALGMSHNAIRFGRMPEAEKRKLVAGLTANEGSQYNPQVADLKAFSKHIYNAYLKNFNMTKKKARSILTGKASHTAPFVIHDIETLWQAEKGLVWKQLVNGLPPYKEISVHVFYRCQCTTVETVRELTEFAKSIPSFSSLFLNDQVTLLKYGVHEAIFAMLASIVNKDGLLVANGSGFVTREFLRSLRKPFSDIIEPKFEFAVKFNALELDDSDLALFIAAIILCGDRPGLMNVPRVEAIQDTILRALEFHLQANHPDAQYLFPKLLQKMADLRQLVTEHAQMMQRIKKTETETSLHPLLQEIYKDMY
The experiment in a line: Agonist activity at human PPARdelta expressed in HepG2 cells co-transfected with PPRE3-TK-luc assessed as beta-galactosidase activity after 20 to 22 hrs by luciferase based transactivation assay relative to GW-501516. The class given is functional, cell-based. The method in brief: as §1

The target of assay [3] is T3, Peroxisome proliferator-activated receptor alpha (Homo sapiens, UniProt Q07869).
T3 sequence (Q07869 whole entry): T1 sequence (whole entry)
The experiment in a line: Agonist activity at human PPARalpha expressed in HepG2 cells co-transfected with PPRE3-TK-luc assessed as beta-galactosidase activity after 20 to 22 hrs by luciferase based transactivation assay. The class given is functional, cell-based.

Assay [4] concerns the target T4, Peroxisome proliferator-activated receptor gamma (Homo sapiens, UniProt P37231).
T4 sequence (P37231 whole entry): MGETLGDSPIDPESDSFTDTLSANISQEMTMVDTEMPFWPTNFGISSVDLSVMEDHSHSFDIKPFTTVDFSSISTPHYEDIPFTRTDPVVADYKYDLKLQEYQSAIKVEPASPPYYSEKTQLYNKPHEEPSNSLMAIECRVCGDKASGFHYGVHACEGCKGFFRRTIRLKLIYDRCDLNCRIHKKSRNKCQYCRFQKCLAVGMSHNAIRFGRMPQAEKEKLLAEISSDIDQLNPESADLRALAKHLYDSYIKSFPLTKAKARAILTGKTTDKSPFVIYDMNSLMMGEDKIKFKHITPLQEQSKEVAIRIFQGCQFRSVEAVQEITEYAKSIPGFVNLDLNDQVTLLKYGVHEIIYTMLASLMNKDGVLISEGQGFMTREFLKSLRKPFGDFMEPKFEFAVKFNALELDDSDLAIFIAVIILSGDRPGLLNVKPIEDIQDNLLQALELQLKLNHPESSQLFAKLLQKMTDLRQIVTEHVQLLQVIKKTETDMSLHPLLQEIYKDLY
The class given is functional, cell-based, HepG2.

Assay [5] addresses T5, Peroxisome proliferator-activated receptor delta (Homo sapiens, UniProt Q03181).
T5 sequence (Q03181 whole entry): T2 sequence (whole entry)
The experiment in a line: Agonist activity at human PPARdelta expressed in HepG2 cells co-transfected with PPRE3-TK-luc assessed as beta-galactosidase activity after 20 to 22 hrs by luciferase based transactivation assay. The format is functional, cell-based.

The subject of assay [6] is Mus musculus. Put plainly: Antihyperglycemic activity in db/db mouse assessed as reduction of serum glucose level at 10 mg/kg, po qd for 14 days relative to control. The class given is functional. Set-up: scale not given: the % may be the effect or the level left. The method in brief:
(§2)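 Male db/db mice, 12–14 weeks, 30–40 g, tail-bled before the study. Groups of six were matched for plasma glucose, TG and TC. Dosing was oral once daily for 14 days, with vehicle 0.5% methylcellulose in water, and mice were fed ad libitum. About 1 h after the last dose, mice were tail-bled and serum/plasma glucose and TG measured. Values are % change versus vehicle-treated mice, mean ± SD (n = 6).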

Assay [7] concerns Mus musculus. Put plainly: Antihyperlipidemic activity in db/db mouse assessed as reduction of serum triglyceride level at 10 mg/kg, po qd for 14 days relative to control. The class given is functional. Also on record: scale not given: the % may be the effect or the level left. The method in brief:
as §2

The test system of assay [8] is Syrian golden hamster. Put plainly: Antihyperlipidemic activity in high fat-high cholesterol-fructose fed hamster assessed as increase of serum HDL-cholesterol level at 10 mg/kg, po qd for 14 days. The class given is functional, organism-based. Set-up: dose 10 mg/kg. The settings on record: Mesocricetus auratus.
Assay [9] relates to Syrian golden hamster. Put plainly: Antihyperlipidemic activity in high fat-high cholesterol-fructose fed hamster assessed as decrease of serum LDL-cholesterol level at 10 mg/kg, po qd for 14 days. Particulars: Mesocricetus auratus. The class given is functional, organism-based. Also on record: dose 10 mg/kg.
The test system of assay [10] is Mus musculus. Put plainly: Antihyperglycemic activity in db/db mouse assessed as reduction of serum glucose level at 3 mg/kg, po qd for 14 days relative to control. The class given is functional. Set-up: scale not given: the % may be the effect or the level left. The method in brief:
as §2

Assay [11] concerns Mus musculus. The experiment in a line: Antihyperlipidemic activity in db/db mouse assessed as reduction of serum triglyceride level at 3 mg/kg, po qd for 14 days relative to control. The class given is functional. Also on record: scale not given: the % may be the effect or the level left. Summed up: as §2

Activity calls are given as the source filed them. The calls are words filed in the database; no cut-off is given here.

The values that follow come from ChEMBL document CHEMBL1641508, “Effect of structurally constrained oxime-ether linker on PPAR subtype selectivity: Discovery of a novel and potent series of PPAR-pan agonists” (Bioorg Med Chem, 2011).

In the case of `CC/C(=N\OCc1nc(-c2ccc(C)cc2)oc1C)c1ccc(OCC(=O)O)cc1`, the Emax in assay [1] turned out to be 68.5%; in [2], 49.2%.

With `Cc1cc(/C(=N/OCc2nc(-c3ccccc3)oc2C)C2CCCCC2)ccc1OCC(=O)O`, the Emax came to 9.7% in [1] and 58.8% in [2].

For `CC/C(=N\OCc1nc(-c2ccccc2)oc1C)c1ccc(OCC(=O)O)cc1`, the Emax in assay [1] came to 42.5%; in [2] it was 46.4%.

As to `Cc1cc(/C(=N/OCc2sc(-c3ccc(C(F)(F)F)cc3)nc2C)C2CCCCC2)ccc1OCC(=O)O`, the results for the Emax in assay [1] and in [2] were 57.9% and 98.7%, respectively. Moreover, the figures for the EC50 in assay [3], in assay [4] and in [5] were 1600 nM, 1000 nM and 700 nM, respectively.

On to `CC/C(=N\OCc1sc(-c2ccc(C(F)(F)F)cc2)nc1C)c1ccc(OCC(=O)O)cc1`, for which the Emax in [1] is 97.5%; in assay [2], 41.4%.

Regarding `CCC/C(=N\OCc1nc(-c2ccccc2)oc1C)c1ccc(OCC(=O)O)c(C)c1`, the Emax in assay [1] worked out at 14.1%; in [2] it was 51.7%.

In the case of `C/C(=N\OCc1nc(-c2ccc(C)cc2)oc1C)c1ccc(OCC(=O)O)c(C)c1`, the Emax is 45.3% in assay [1] and 67.6% in assay [2]. Also, the values for the EC50 in assay [3], in [4] and in assay [5] were 150 nM, 400 nM and 300 nM, respectively.

Consider `CC(C)(Oc1ccc(CCNC(=O)c2ccc(Cl)cc2)cc1)C(=O)O` [BEZAFIBRATE], for which the EC50 in assay [4] turned out to be 57200 nM; in assay [5] it was 18900 nM.

Turning to `C/C(=N\OCc1nc(-c2ccccc2)oc1C)c1ccc(OCC(=O)O)c(C)c1`, the Emax worked out at 84.5% in assay [1] and 74.5% in assay [2]. Further, the EC50 in assay [3] amounted to 500 nM; in assay [4], 300 nM; in assay [5] it was 800 nM. Moreover, the Activity in assay [6] is listed as -59.9%; in assay [7] it was -52.4%. Also, the outcome in [8] and in assay [9] was Active.

On to `CCC/C(=N\OCc1nc(-c2ccc(C)cc2)oc1C)c1ccc(OCC(=O)O)c(C)c1`, for which the Emax in assay [1] was found to be 33.3%; in [2], 46.8%.

In the case of `Cc1cc(SCc2sc(-c3ccc(C(F)(F)F)cc3)nc2C)ccc1OCC(=O)O`, in assay [1], the Emax was 76.9%.

Turning to `CCO[C@@H](Cc1ccc(OCCc2ccc(OS(C)(=O)=O)cc2)cc1)C(=O)O` [TESAGLITAZAR], the Activity in assay [10] is listed as -60.2%; in [11], -54.4%.

Turning to `Cc1ccc(-c2nc(CO/N=C(/c3ccc(OCC(=O)O)c(C)c3)C3CCCCC3)c(C)o2)cc1`, the Emax in assay [1] was 14.1%; in [2], 56.6%.

For the compound `C/C(=N\OCc1nc(-c2ccccc2)oc1C)c1ccc(OCC(=O)O)cc1`, the Emax in assay [1] stood at 58.8%; in assay [2], 52.1%.

On to `CC/C(=N\OCc1sc(-c2ccc(C(F)(F)F)cc2)nc1C)c1ccc(OCC(=O)O)c(C)c1`, for which the Emax worked out at 96.4% in assay [1] and 61.9% in assay [2]. Further, the EC50 in assay [3] was determined as 120 nM; in assay [4], 800 nM; in [5], 800 nM.

Take `CC/C(=N\OCc1nc(-c2ccccc2)oc1C)c1ccc(OCC(=O)O)c(C)c1`: the Emax in assay [1] came out at 56.4%; in [2], 72.3%.

In the case of `CCC/C(=N\OCc1sc(-c2ccc(C(F)(F)F)cc2)nc1C)c1ccc(OCC(=O)O)c(C)c1`, the Emax in [1] was 58.7%; in assay [2], 48.3%.

As to `C/C(=N\OCc1sc(-c2ccc(C(F)(F)F)cc2)nc1C)c1ccc(OCC(=O)O)c(C)c1`, the results for the Emax in assay [1] and in assay [2] were 99.8% and 90.1%, respectively. Besides, the results for the EC50 in assay [3], in assay [4] and in assay [5] were 8 nM, 6 nM and 10 nM, respectively. Further, the results for the Activity in assay [6] and in assay [7] were -23.2% and -36.5%, respectively. Also, the outcome in [8] and in assay [9] was Active.

Consider `C/C(=N\OCc1sc(-c2ccc(C(F)(F)F)cc2)nc1C)c1ccc(OCC(=O)O)cc1`, for which the Emax in assay [1] was 86.2%; in assay [2] it was 60.6%.

As to `C/C(=N\OCc1nc(-c2ccc(C)cc2)oc1C)c1ccc(OCC(=O)O)cc1`, the Emax in [1] is 51.1%; in [2] it was 48.1%.

For `CC/C(=N\OCc1nc(-c2ccc(C)cc2)oc1C)c1ccc(OCC(=O)O)c(C)c1`, the Emax in assay [1] is 72.6%; in [2] it was 56.3%.
